CHRM5 antagonist: antagonists of human muscarinic M5 receptor (CHRM5); P08912; CHO-hM5 cells, Fluo-8 calcium fluorescence, ACh EC80; inhibition, % at 3 µM; AID 624040; 0.59% of 360,000 active;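 active means inhibition above a per-plate cutoff, the mean of that plate's test compounds plus 3 SD, cut at about 27% in these data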
CHRM4 agonist: CHRM4 agonism in calcium assay. 0.14% of 360,000 active. CHO-K1 hM4/Gqi5, Fluo-8 calcium fluorescence; vehicle 0%, full acetylcholine response 100%. P08173. activation, % at 3 µM;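 active means activation above the run mean over all test wells plus 3 SD, cut at about 32% in these data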;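 further: peak over basal fluorescence ratio per well then scaled between controls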
Target sequence (P08173 whole entry, looked up): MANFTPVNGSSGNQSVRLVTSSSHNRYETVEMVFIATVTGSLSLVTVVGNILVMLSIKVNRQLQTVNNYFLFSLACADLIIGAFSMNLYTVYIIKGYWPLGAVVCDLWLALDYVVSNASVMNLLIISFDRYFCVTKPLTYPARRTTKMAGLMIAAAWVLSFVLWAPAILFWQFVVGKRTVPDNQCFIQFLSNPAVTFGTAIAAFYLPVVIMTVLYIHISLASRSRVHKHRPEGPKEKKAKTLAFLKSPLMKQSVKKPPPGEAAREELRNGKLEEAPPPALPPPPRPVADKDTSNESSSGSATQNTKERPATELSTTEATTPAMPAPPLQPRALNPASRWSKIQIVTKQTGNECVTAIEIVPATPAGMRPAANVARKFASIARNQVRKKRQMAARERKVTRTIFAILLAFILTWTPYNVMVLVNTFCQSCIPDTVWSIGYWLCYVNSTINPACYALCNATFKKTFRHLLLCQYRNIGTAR
M5 ag: CHRM5 agonism in calcium assay; 0.19% of 360,000 active; P08912; activation, % at 3 µM; CHO-K1 hM5 cells, Fluo-8 calcium fluorescence; 0% DMSO wells, 100% maximal acetylcholine response;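 active means activation above the run's mean over test compounds plus 3 SD, cut at about 23% in these data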;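 further: signal is peak over basal fluorescence ratio across the kinetic read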
CHRM5 PAM: positive allosteric modulators of human muscarinic M5 receptor | P08912 | CHO-K1 hM5, Fluo-8 calcium, ACh EC20 PAM; 0% = ACh EC20, 100% = ACh EC100 | activation, % at 3 µM | 0.3% of 360,000 active | AID 624038;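 active means activation above the run cutoff, the mean activation of all test compounds plus 3 SD, cut at about 18% in these data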
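System: CHO-K1 cell line with stable human muscarinic M5 receptor expression | Also added: EC20 acetylcholine as agonist stimulus | Compound: One concentration, 3 µM final (nominal) | Timing: Fluo-8 loading 80 min at 37 °C plus 30 min room temperature | Measured by: Fluo-8 calcium dye fluorescence, kinetic read | Read-out basis: % activation, ACh-normalized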
CHRM4 PAM: CHRM4 positive allosteric modulation; P08173; CHO-K1 hM4/Gqi5, Fluo-8 calcium fluorescence, ACh EC20; 0% = ACh EC20, 100% = maximal ACh; activation, % at 3 µM; 0.4% of 360,000 active; AID 624126;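 active means activation above its plate's cutoff, the mean activation of sample wells plus 3 SD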
M4 antag: CHRM4 antagonism in calcium assay; P08173; CHO-hM4 cells, ACh EC80, Fluo-8 calcium fluorescence; inhibition, % at 3 µM; 0.73% of 360,000 active;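 active means inhibition above its plate's cutoff, the mean inhibition of sample wells plus 3 SD, cut at about 27% in these data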
Each line names hits and unclear results; the compound was inactive in the other large screens. Compounds with a hit are over-represented: about 1.9% of the library has one in this group of screens.

CCN1CCN(CC(=O)Nc2ccc3c(c2)OCCO3)C(=O)C1=O	CHRM4 PAM 31
CS/C(=N/S(=O)(=O)c1ccc(C)cc1)c1ccccc1	CHRM4 PAM 24
CCOC(=O)c1oc2ccccc2c1NC(=O)CN1CCOCC1	none
O=C(O)c1ccc(NC(=O)C2(c3ccccc3)CCCC2)cc1	none
Cc1ccc(C)c(OCCC(=O)OCC(=O)NCc2ccccc2)c1	none
Cc1csc(NC(=O)c2cc(-c3ccccc3)nc3ccccc23)n1	CHRM5 antagonist 28
Cc1csc2c(N3CCN(C(=S)Nc4ccc(C(F)(F)F)cc4)CC3)ncnc12	CHRM5 antagonist 30
COc1cc(OC)cc(C(=O)Nc2cccc(N3CCCC3)c2)c1	M4 antag 28
Cc1ccc(C(=O)CCC(=O)Nc2ncccc2C)cc1	CHRM5 PAM 19
O=C(O)c1ccc(CNCc2cccc(Cl)c2Cl)cc1	CHRM4 PAM 28
CC(C)C[C@H]1CNC(=S)N1C[C@H]1CCCN1C[C@H](Cc1ccccc1)N1C[C@H](CC(C)C)N(CCc2ccccc2)C1=S	none
NC(=O)c1nsc(C(=O)N(c2ccccc2)C(C(=O)NCc2ccc(F)cc2)c2ccc(O)cc2)c1N (stereo not drawn)	M4 antag 31
Cc1noc(C)c1COc1ccc(C(=O)NCCc2ccccn2)cc1	CHRM4 PAM 29
Cc1nn(-c2ccccc2)c(N)c1C1(O)C(=O)Nc2ccccc21 (stereo not drawn)	none
Cc1cccc2cc(-c3ccccc3)c(-c3ccccc3)c[n+]12	M4 antag 38
NC(=O)N/N=C/c1c(F)c(F)c(F)c(F)c1F	none
COc1ccc(C(CCNCc2ccc(OC(C)C)cc2)C(C)C)cc1 (stereo not drawn)	none
Cc1cc(C)nc(/N=C(\N)Nc2ccc(-c3ccccc3)cc2)n1	CHRM4 agonist 68, M5 ag 28, M4 antag 29
CN(C)NC(=S)NC1CCS(=O)(=O)C1 (stereo not drawn)	CHRM5 PAM 21
CCCOc1cc(NCc2ccccc2)c2ncn(C(C)C)c2c1	CHRM4 PAM 24
CCO[C@H]1OC(C(=O)N2CCN(C)CC2)=C[C@@H](C2CC2)[C@@H]1CCCO	none
O=C1C[C@@H](c2ccc(O)cc2)Oc2cc(O)cc(O)c21	none
Cc1ccc(-n2nnnc2CNC(=O)c2ccc3c(c2)OCO3)cc1C	M4 antag 62.8
CC(=NNC(=O)c1ccncc1)c1ccc2ccccc2c1O	CHRM4 agonist 57, M5 ag 194
CCOCCC(=O)Nc1ccc2c(c1)c(=O)n(C)n2Cc1cccc(C(F)(F)F)c1	none
CC1(c2ccc(OC(F)F)cc2)NC(=O)N(CC(=O)Nc2ccc(OC(F)F)cc2)C1=O (stereo not drawn)	CHRM4 agonist 38, M5 ag 27
Nc1nnnn1N=C1CCCCC1	CHRM5 PAM 28.5
O=C(CN1CCCCCC1)NN(Cc1ccccc1)c1ccccc1	M4 antag 29
COc1cccc(/C=C/C(=O)Nc2ccccc2N2CCOCC2)c1	none
N#CC1=C(N)OC2=C(C(=O)CC(c3ccccc3)C2)C1c1ccc2c(c1)OCO2 (stereo not drawn)	M4 antag 38
COc1cc(OC)c(-c2c3cc(O)c(=O)cc-3oc3cc(O)c(O)cc23)cc1OC	CHRM5 antagonist 53.8, CHRM4 agonist 211.8, M5 ag 326.2, M4 antag 51.8
CCOC(=O)C1=C(COC(=O)CNS(=O)(=O)c2ccc(NC(C)=O)cc2)NC(=O)NC1C (stereo not drawn)	CHRM4 PAM 22
COc1ccc(C2C3=C(Nc4ncnn42)c2ccccc2CCC3)cc1 (stereo not drawn)	none
Cc1cc(C(=O)N2CCC2(C)C(=O)O)c(C)o1 (stereo not drawn)	CHRM4 PAM 18
O=C([O-])c1ccccc1-[n+]1c(-c2ccccc2)cc(-c2ccccc2)cc1-c1ccccc1	M4 antag 60.6
CCOc1ccc(OCC)c(NC(=O)CN2CCN(c3ccc(C)cc3C)CC2)c1	CHRM4 PAM 19.8
O=C(O)Cc1ccc(NS(=O)(=O)c2ccc3ccccc3c2)cc1	none
O=C(NC(=S)NCc1cccnc1)c1cc(Br)ccc1Cl	CHRM5 PAM 22
Cc1cc(C)nc(/N=C(\N)N(Cc2ccccc2)Cc2ccccc2)n1	CHRM5 antagonist 92, M4 antag 39
CCC(=O)N[C@H]1C=C[C@H](CC(=O)OC)O[C@@H]1CO	none
O=C(Cc1n[nH]c(=O)c2ccccc12)OCC(=O)c1ccc2c(c1)OCCO2	none
CC1CC(CCC(=O)NC(=S)Nc2ccc(Cl)cn2)C(=O)O1 (stereo not drawn)	none
COC(=O)c1cc(S(=O)(=O)N2CCOCC2)ccc1Sc1ccccc1N	CHRM4 PAM 22.1
N#Cc1ccc(Cl)cc1NC(=O)COC(=O)[C@H](CCC(N)=O)NC(=O)c1ccc(F)cc1	none
CCOC(=O)C1=NN(c2ccc(OC)cc2)C2C(=O)N(c3ccccc3OC)C(=O)C12 (stereo not drawn)	none
O=[N+]([O-])c1ccc(NC(=S)NCCc2ccc(F)cc2)cc1	CHRM5 antagonist 33
CC(=O)c1ccc(NC(=O)C2CCCN(S(=O)(=O)c3cccc4nonc34)C2)cc1 (stereo not drawn)	none
CC(=O)Nc1ccc(S(=O)(=O)N(C)c2ccc(OCCOc3cccc(C)c3)cc2)cc1	M4 antag 38.7
CCN1CCN(C(CNS(=O)(=O)c2ccc(Cl)cc2)c2ccccc2)CC1 (stereo not drawn)	CHRM5 antagonist 28.4
N#Cc1c(-c2ccccc2Cl)noc1/C=C/Nc1ccc(C(=O)O)cc1	none
CCn1cc(C(=O)NCCCN2CC(C)CC(C)C2)c(=O)c2cc(S(=O)(=O)N(C)C3CCCCC3)ccc21 (stereo not drawn)	M4 antag 33.3
CCOC(=O)c1ccc(N=c2scc(C)n2CC)cc1	none
CC(=O)c1ccc(N2CCN(C(=O)CCC(=O)Nc3ccc4nc(N5CCN(C)CC5)cc(C)c4c3)CC2)cc1	none
CCc1nnc(NS(=O)(=O)c2ccc(NCc3cc(Cl)cc(Cl)c3O)cc2)s1	none
CCC1CCCCN1S(=O)(=O)c1ccc(S(=O)(=O)N(Cc2ccccn2)CC2CCCO2)cc1 (stereo not drawn)	none
CCC(C)N(C(=O)COC(=O)CCc1c[nH]c2ccccc12)C1CCS(=O)(=O)C1 (stereo not drawn)	none
CC1CCN(c2c(NCC3CCC(C(=O)N4CCCCC4)CC3)c(=O)c2=O)CC1 (stereo not drawn)	none
COc1cccc(CNC(=O)C(NS(=O)(=O)c2ccc3c(c2)CCN3C(C)=O)C(C)C)c1 (stereo not drawn)	none
CN(C)c1ccc(/C=C/c2ccc3c4ccccc4ccc3[n+]2-c2ccccc2)cc1	CHRM5 antagonist 43, M4 antag 40
CCOc1c(Nc2ccc(C(C)C)cc2)c(=O)c1=O	none
